Data published in ChEMBL document CHEMBL2176870 (J Med Chem, 2012).
Values after ≈ are worked out from the molar mass of the structure shown. Active and inactive are the calls of the source. The calls are words filed in the database; no cut-off is given here.

Assays:
[1] = system: Moraxella catarrhalis; test: Antibacterial activity against Moraxella catarrhalis; type: functional
[2] = system: Staphylococcus aureus; test: Antibacterial activity against methicillin-resistant Staphylococcus aureus NRS384 assessed as killing activity at 600 to 1200 mg q8h with prolonged infusion of 2 hrs; type: functional, organism-based
[3] = Terminal elimination half life in Sprague-Dawley rat heart at 2 x 50 mg/kg, iv; type: ADME, organism-based; parameters: dose 50 mg/kg, route intravenous; details: read-out: beta t1/2 (converted)
Method in brief: (§1)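 Female Sprague–Dawley rats given two iv doses of 50 mg/kg. Levels measured in plasma, liver, kidney, brain, heart and lung. Cmax reported as ng/g for tissue and ng/mL for plasma; AUC(0–∞) as ng·h/mL. Half-life is the terminal elimination value.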

[4] = Terminal elimination half life in Sprague-Dawley rat brain at 2 x 50 mg/kg, iv; type: ADME, organism-based; parameters: dose 50 mg/kg, route intravenous; details: read-out: beta t1/2 (converted); method in brief: as §1
[5] = AUC (0 to infinity) in Sprague-Dawley rat lung at 2 x 50 mg/kg, iv; type: ADME, organism-based; parameters: time infinity, dose 50 mg/kg, route intravenous; method in brief: as §1
[6] = AUC (0 to infinity) in Sprague-Dawley rat heart at 2 x 50 mg/kg, iv; type: ADME, organism-based; parameters: time infinity, dose 50 mg/kg, route intravenous; method in brief: as §1
[7] = AUC (0 to infinity) in Sprague-Dawley rat plasma at 2 x 50 mg/kg, iv; type: ADME, organism-based; parameters: time infinity, dose 50 mg/kg, route intravenous; method in brief: as §1
[8] = Cmax in Sprague-Dawley rat heart at 2 x 50 mg/kg, iv; type: ADME, organism-based; parameters: dose 50 mg/kg, route intravenous; method in brief: as §1
[9] = Cmax in Sprague-Dawley rat brain at 2 x 50 mg/kg, iv; type: ADME, organism-based; parameters: dose 50 mg/kg, route intravenous; method in brief: as §1
[10] = Toxicity in iv dosed rat administered bid for 2 weeks; type: organism-based; details: in vivo
Method in brief: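 Rats dosed iv twice daily for 14 days. NOAEL assessed from clinical findings and from macroscopic and microscopic examination.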

[11] = Toxicity in iv dosed mouse; type: organism-based; details: in vivo
Method in brief: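 Single intravenous dosing in mice; maximum tolerated dose determined.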

[12] = Thermodynamic aqueous solubility of the compound at pH 7.4; type: physicochemical; details: buffer, read-out: Therm_solubility
[13] = system: Enterococcus faecalis; test: Antibacterial activity against Enterococcus faecalis ATCC 29212 after 18 hrs by broth microdilution method; type: functional; details: ATCC 29212, 18 h
Method in brief: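 CLSI broth microdilution with serial 2-fold dilutions from 0.06 to 64 μg/mL. Cation-adjusted Mueller–Hinton broth, inoculum 5 × 10^5 CFU/mL, incubated at 35 °C for 18 h. MIC taken as the lowest concentration with no visible growth.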

[14] = system: Rattus norvegicus; test: Toxicity in rat assessed as effect on central nervous system and respiratory functions up to 200 mg/kg, iv; type: organism-based; parameters: dose 200 mg/kg, route intravenous; details: in vivo
Method in brief: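 Safety pharmacology in rats given single iv injections up to 200 mg/kg. Clinical signs, central nervous system effects and respiratory function were monitored.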

[15] = system: Escherichia coli; test: Antibacterial activity against Escherichia coli C7 after 18 hrs by broth microdilution method; type: functional; details: C7, 18 h

CCc1cc(O)c(Oc2ccc(C(N)=O)cc2F)cc1F
MIC90 [1]: 2 µg/mL (≈ 6.82 µM)
Activity [2]: Active
half-life [3]: 5 h
half-life [4]: 4.2 h
AUC(0-inf) [5]: 18400 ng·h/mL
AUC(0-inf) [6]: 23900 ng·h/mL
AUC(0-inf) [7]: 13900 ng·h/mL
Cmax [8]: 42100 ng/g
Cmax [9]: 37800 ng/g
NOAEL at 336 h [10]: 200 mg/kg/day
MTD [11]: > 200 mg/kg
solubility thermodynamic [12]: 20 µg/mL (≈ 68.2 µM)
MIC [13]: > 32 µg/mL
Activity [14]: Non-toxic
MIC [15]: 0.5 µg/mL (≈ 1.7 µM)
